In series [1] the test system is Mus musculus. Briefly: Hypolipidemic activity in CF1 mouse assessed as serum triglyceride level at 150 mg/kg/day administered for 16 days measured on day 16 relative to control. In kind it is functional. In outline: (§1)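 Male CF1 mice (28 g) were dosed daily for 16 days, with drug suspended in 1% carboxymethylcellulose. On days 9 and 16 blood was drawn from the tail vein and serum spun at 3000 g for 3 min. Total cholesterol was measured by the Liebermann-Burchard reaction and triglyceride by a commercial kit. Results are percent of vehicle control, n = 6, mean ± SD, Student's t-test.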

Series [2] concerns Mus musculus. Briefly: Hypolipidemic activity in CF1 mouse assessed as serum cholesterol level at 150 mg/kg/day administered for 16 days measured on day 9 relative to control. In kind it is functional. In short, it runs like this: as §1
For series [3], the system named is Mus musculus. Briefly: Hypolipidemic activity in CF1 mouse assessed as serum triglyceride level at 150 mg/kg/day administered for 16 days measured on day 16 relative to control.
The nature of series [4]: Cytotoxicity against human TMOLT3 cells after 3 days by trypan blue exclusion technique. The conditions noted are these: MOLT-3, 72 h, read-out: ED50 (the source's name). The series is classed as functional. In outline:
(§2)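 Tumor cells were mixed on day 0 with sterile drug at 1–100 µg/ml (from 1 mM stock in 0.05% Tween 80 water) in growth medium, 1 ml final. Cells were counted on day 3, while growth was still logarithmic. The concentration killing 50% of cells was read from a semilog plot.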

Series [5] can be described thus: Cytotoxicity against human EH118MG cells after 3 days by trypan blue exclusion technique. The series is classed as functional. The conditions noted are these: 72 h, read-out: ED50 (the source's name). In short, it runs like this:
as §2

A further series has as its system KB. Briefly: Cytotoxicity against human KB cells after 3 days by trypan blue exclusion technique. The conditions noted are these: 72 h, read-out: ED50 (the source's name). The series is classed as functional. In outline: as §2
Series [6] is described as follows: Cytotoxicity against human MB9812 cells after 3 days by trypan blue exclusion technique. In kind it is functional. The conditions noted are these: MB9812, 72 h, read-out: ED50 (the source's name). In outline:
as §2

In another series the test system is L1210. Briefly: Cytotoxicity against mouse L1210 cells after 3 days by trypan blue exclusion technique. The conditions noted are these: L1210, 72 h, read-out: ED50 (the source's name). In kind it is functional. In short, it runs like this: as §2
Another series deals with SW480. Put plainly: Cytotoxicity against human SW480 cells after 3 days by trypan blue exclusion technique. The series is classed as functional. The conditions noted are these: SW480, 72 h, read-out: ED50 (the source's name). In outline:
as §2

Series [7] can be described thus: Cytotoxicity against human HeLaS3 cells after 3 days by trypan blue exclusion technique. In kind it is functional. The conditions noted are these: HeLa S3, 72 h, read-out: ED50 (the source's name). In outline:
as §2

For series [8], the system named is Mus musculus. Briefly: Antiinflammatory activity against CF1 mouse assessed as inhibition of carrageenan-induced paw edema at 8 mg/kg/day, ip administered 30 mins before carrageenan challenge measured after 3 hrs relative to control. In kind it is functional. The conditions noted are these: route intraperitoneal. In outline: (§3)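 CF1 male mice (ca. 25 g) got drug ip in 0.05% Tween 80 water twice, 3 h and 30 min before 0.2 ml of 1% carrageenan in 0.9% saline was injected into the right hind plantar surface. The left foot got saline as baseline. After 3 h both feet were cut off at the ankle and paw weight gain was compared; results are percent inhibition, n = 6, mean ± SD.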
Background: In the carrageenan paw model, swelling and tenderness develop within hours.

The nature of series [9]: Cytotoxicity against human TE-418 cells after 3 days by trypan blue exclusion technique. The series is classed as functional. The conditions noted are these: TE-418, 72 h, read-out: ED50 (the source's name). In outline:
as §2

Series [10] relates to Mus musculus. Briefly: Hypolipidemic activity in CF1 mouse assessed as serum cholesterol level at 8 mg/kg/day, ip administered for 16 days measured on day 16 relative to control.
For series [11], the system named is Mus musculus. Briefly: Hypolipidemic activity in CF1 mouse assessed as serum cholesterol level at 8 mg/kg/day, ip administered for 16 days measured on day 16 relative to control. In kind it is functional. The conditions noted are these: route intraperitoneal. In outline: as §1
Another series has as its system Ehrlich. Briefly: In vivo antineoplastic activity against mouse Ehrlich ascite carcinoma cells xenografted in CF1 mouse assessed as inhibition of tumor growth at 8 mg/kg/day after 9 days relative to control. In kind it is functional. The conditions noted are these: 216 h. In short, it runs like this: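 On day 0, CF1 male mice (ca. 25 g) received 2 × 10^6 Ehrlich ascites cells ip in isotonic saline. Drug in 0.05% Tween 80 water was given at 8 mg/kg/day on days 1–9. On day 10 ascites fluid was collected, and volume and packed-cell volume per animal were used to calculate percent tumor growth inhibition; n = 6, mean ± SD.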

Series [12] has as its system Mus musculus. Briefly: Hypolipidemic activity in CF1 mouse assessed as serum cholesterol level at 8 mg/kg/day, ip administered for 16 days measured on day 9 relative to control. The series is classed as functional. The conditions noted are these: route intraperitoneal. In outline: as §1
The subject of series [13] is Mus musculus. Briefly: Toxicity in CF1 mouse assessed as change in food consumption at 8 mg/kg/day administered in multiple doses for 16 days. The conditions noted are these: in vivo, 384 h. The series is classed as organism-based. In outline: (§4)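 During 16 days of multiple ip dosing at 8 mg/kg/day, mice were watched for body weight loss, food consumption, and behavioral, CNS and motor activity.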

For series [14], the system named is Mus musculus. Briefly: Toxicity in CF1 mouse assessed as behavioral changes at 8 mg/kg/day administered in multiple doses for 16 days. The series is classed as organism-based. The conditions noted are these: in vivo, 384 h. In short, it runs like this: as §4
In series [15] the test system is Mus musculus. Put plainly: Toxicity in CF1 mouse assessed as change in CNS and motor activity at 8 mg/kg/day administered in multiple doses for 16 days. The conditions noted are these: in vivo, 384 h. In kind it is organism-based. In outline:
as §4

Series [16] has as its system Mus musculus. Put plainly: Toxicity in CF1 mouse assessed as body weight loss at 8 mg/kg/day administered in multiple doses for 16 days. The series is classed as organism-based. The conditions noted are these: in vivo, 384 h. In short, it runs like this: as §4
Series [17] concerns Mus musculus. Put plainly: Antiinflammatory activity against CF1 mouse assessed as inhibition of carrageenan-induced paw edema at 10 mg/kg administered 30 mins before carrageenan challenge measured after 3 hrs relative to control. In kind it is functional. In short, it runs like this: as §3
Series [18] concerns Mus musculus. Put plainly: Antiinflammatory activity against CF1 mouse assessed as inhibition of carrageenan-induced paw edema at 50 mg/kg administered 30 mins before carrageenan challenge measured after 3 hrs relative to control. In kind it is functional. In outline: as §3

From ChEMBL document CHEMBL1158984, “Hypolipidemic, anti-inflammatory, and antineoplastic activity and cytotoxicity of flavonolignans isolated from Hydnocarpus wightiana seeds” (J Nat Prod, 1991) come the findings set out here.

≈ marks a conversion by molar mass, not a printed value.

One may read the inhibition in vivo as the drop in the measured response relative to a control, in per cent.

Take `CCOC(=O)C(C)(C)Oc1ccc(Cl)cc1` [CLOFIBRATE]: the Activity in the series on Mus musculus [1] worked out at 75%; in the series with Mus musculus [2], 88%; in the series with Mus musculus [3], 75%.
`Nc1ccn([C@@H]2O[C@H](CO)[C@@H](O)[C@@H]2O)c(=O)n1` [CYTARABINE]: the EC50 worked out at 2.67 µg/mL (≈ 11 µM) in series [4]; 1.88 µg/mL (≈ 7.73 µM) in [5]; 2.84 µg/mL (≈ 11.7 µM) in the series on KB; 4.6 µg/mL (≈ 18.9 µM) in [6]; 2.76 µg/mL (≈ 11.3 µM) in the series on L1210; 3.42 µg/mL (≈ 14.1 µM) in the series with SW480. Moreover, the EC50 in series [7] was found to be 2.13 µg/mL (≈ 8.76 µM).
For `O=c1[nH]cc(F)c(=O)[nH]1` [FLUOROURACIL], the EC50 turned out to be 2.14 µg/mL (≈ 16.5 µM) in series [4]; 1.28 µg/mL (≈ 9.84 µM) in [5]; 1.25 µg/mL (≈ 9.61 µM) in the series on KB; 5.64 µg/mL (≈ 43.4 µM) in series [6]; 1.41 µg/mL (≈ 10.8 µM) with L1210; 3.09 µg/mL (≈ 23.8 µM) with SW480. For the same molecule, the EC50 in series [7] was 2.47 µg/mL (≈ 19 µM).
`COc1cc([C@H]2Oc3cc(-c4cc(=O)c5c(O)cc(O)cc5o4)ccc3O[C@@H]2CO)ccc1O` [HYDNOCARPIN]: the EC50 in series [4] was determined as 2.94 µg/mL (≈ 6.33 µM); in series [9], 2.14 µg/mL (≈ 4.61 µM); in [5] it was 2.59 µg/mL (≈ 5.58 µM); with KB, 1.15 µg/mL (≈ 2.48 µM); in [6], 8.18 µg/mL (≈ 17.6 µM); in the series on L1210, 3.65 µg/mL (≈ 7.86 µM). In addition, the EC50 stood at 2 µg/mL (≈ 4.31 µM) in the series on SW480 and 2.02 µg/mL (≈ 4.35 µM) in series [7]. The inhibition in vivo at 8 mg/kg/day in the series with Mus musculus [8] was 42%; with Ehrlich, 84.8%. The Activity in the series on Mus musculus [10] was 62%; in the series on Mus musculus [11], 62%; in the series on Mus musculus [12] it was 83%.
Consider `COc1cc(/C=C(\CO)c2cc([C@H]3Oc4cc(-c5cc(=O)c6c(O)cc(O)cc6o5)ccc4O[C@@H]3CO)cc(OC)c2O)ccc1O` [HYDNOWIGHTIN], for which the Activity result in the series on Mus musculus [13] is on record as “Non-toxic”; with Mus musculus [10], 59%; in the series on Mus musculus [11] it was 59%; with Mus musculus [14] it was “Non-toxic”; with Mus musculus [12], 80%; with Mus musculus [15], “Non-toxic”. Moreover, the Activity entry with Mus musculus [16] is given as “Non-toxic”. Also, the EC50 in series [4] was determined as 4.33 µg/mL (≈ 6.74 µM); in series [9], 2.5 µg/mL (≈ 3.89 µM); in [5], 5.02 µg/mL (≈ 7.81 µM); in the series on KB, 1.96 µg/mL (≈ 3.05 µM); in series [6], 7.49 µg/mL (≈ 11.7 µM); with L1210, 3.07 µg/mL (≈ 4.78 µM). In addition, the EC50 in the series with SW480 is 2.38 µg/mL (≈ 3.7 µM); in series [7], 3.01 µg/mL (≈ 4.68 µM). For the same molecule, the inhibition in vivo at 8 mg/kg/day was 24% in the series with Mus musculus [8] and 12.1% in the series on Ehrlich.
With `NC(=O)NO` [HYDROXYUREA], the EC50 in series [4] is 3.18 µg/mL (≈ 41.8 µM); in series [9], 7.54 µg/mL (≈ 99.1 µM); in series [5], 2.27 µg/mL (≈ 29.8 µM); in the series on KB it was 5.29 µg/mL (≈ 69.6 µM); in series [6] it was 7.37 µg/mL (≈ 96.9 µM); in the series with L1210 it was 2.67 µg/mL (≈ 35.1 µM). For the same molecule, the figures for the EC50 (with SW480; in series [7]) were 4.79 µg/mL (≈ 63 µM) and 1.96 µg/mL (≈ 25.8 µM), respectively.
In the case of `COc1ccc2c(c1)c(CC(=O)O)c(C)n2C(=O)c1ccc(Cl)cc1` [INDOMETHACIN], in the series with Mus musculus [17], the inhibition in vivo at 10 mg/kg was 78%.
For `COc1cc([C@@H]2c3c(oc4cc(O)cc(O)c4c3=O)-c3cc(O)c(O)cc3[C@@H]2CO)ccc1O` [NEOHYDNOCARPIN], the EC50 is 3.05 µg/mL (≈ 6.57 µM) in series [4]; 2.49 µg/mL (≈ 5.36 µM) in [9]; 4.07 µg/mL (≈ 8.76 µM) in series [5]; 1.06 µg/mL (≈ 2.28 µM) in the series on KB; 4.53 µg/mL (≈ 9.75 µM) in series [6]; 3.29 µg/mL (≈ 7.08 µM) in the series on L1210. Besides, the EC50 was 2.03 µg/mL (≈ 4.37 µM) with SW480 and 2.12 µg/mL (≈ 4.56 µM) in series [7]. Also, the inhibition in vivo at 8 mg/kg/day in the series on Mus musculus [8] is 6%; in the series with Ehrlich, 43.1%. Moreover, the Activity worked out at 79% in the series on Mus musculus [10], 79% in the series on Mus musculus [11] and 85% with Mus musculus [12].
On to `CCCCC1C(=O)N(c2ccccc2)N(c2ccccc2)C1=O` [PHENYLBUTAZONE], for which the inhibition in vivo at 50 mg/kg with Mus musculus [18] turned out to be 47%.
